According to the array DNA melting data of Ke et al. (doi:10.1101/2024.01.08.574731):

Tests used:
[1] = folding enthalpy; higher = less favourable; fluorescence melt of hairpins on a sequencing array, two-state fit; settings: sodium 0.088 M
In short: (§1)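 Cy3 fluorescence of library hairpins on a sequenced MiSeq flow cell, with annealed Cy3 and quencher oligos, was imaged in 50 mM Na-HEPES pH 8.0, 25 mM NaCl in 2.5 °C steps up to 60 °C. Signals were normalised to pre-quench Cy3 and to control variants. Melting temperature and folding enthalpy came from bootstrapped two-state fits, inverse-variance combined over four replicates. Fitted temperatures were raised by 9.35 °C to match UV melts.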

[2] = melting temperature; fluorescence melt of hairpins on a sequencing array, two-state fit, raised by 9.35 °C to match UV melts; settings: sodium 0.088 M
In short: as §1

Sequence | folding enthalpy [1] [kcal/mol] | Tm [2] [°C]
GCGTTGCGAAAGCAGGGC ((..(((....)))..)) | -23.5 | 55.7
GCGTTGCGAAAGCAGTGC ((..(((....)))..)) | -17.8 | 51.6
GCGTTGCGAAAGCATGGC ((..(((....)))..)) | -18.9 | 42.9
GCGTTGCGAAAGCCAAGC ((.(.((....)).).)) | -21.3 | 46.9
GCGTTGCGAAAGCCCCGC (((..((....))..))) | -18.2 | 48.3
GCGTTGCGAAAGCTAGGC ((.(.((....)).).)) | -19.2 | 48.9
GCGTTGCGAAAGCTTCGC (((..((....))..))) | -14.3 | 64
GCGTTGGTACGC ((((....)))) | -20.9 | 51.3
GCGTTGTAACGC ((((....)))) | -27.4 | 56.8
GCGTTGTCGAAAGACCGC (((..(((....)))))) | -27.1 | 50.6
GCGTTTCGAAAGAATCGC (((.(((....))).))) | -46 | 53.5
GCGTTTGGAAACAAACGC (((((((....))))))) | -41.4 | 67.7
GCGTTTGGACGC ((((....)))) | -19.2 | 54.2
GCTAAAACGAAAGTTAGC (((..(((....)))))) | -27.8 | 40.1
GCTAAACGAAAGTTAGC (((.(((....)))))) | -26.6 | 48.3
GCTAAACGAAAGTTGAGC (((.(((....))).))) | -31.8 | 50.8
GCTAACCGAAAGGTCAGC (((.(((....))).))) | -29.7 | 49.7
GCTAACCGAAAGGTGAGC (((.(((....))).))) | -32.1 | 59.7
GCTAACGAAAGTTAAAGC ((((((....)))..))) | -18.5 | 36.7
GCTAACGAAAGTTAGAGC ((((((....)))..))) | -16.1 | 45.8
GCTAACGAAAGTTGAAGC ((((((....)))..))) | -15.2 | 34.6
GCTAACGGAAACGCTAGC ((((.((....)).)))) | -33.9 | 44.8
GCTAACTCGAAAGAGAGC (((..(((....)))))) | -16.5 | 32

Sequence | folding enthalpy [1] [kcal/mol] | Tm [2] [°C]
GCTAAGCGAAAGCATTGC ((.(.((....)).).)) | -19.9 | 36.2
GCTAAGCGAAAGCCCAGC (((..((....))..))) | -16.8 | 34.5
GCTAAGCGAAAGCCTAGC ((((.((....)).)))) | -21.9 | 49.1
GCTAAGCGAAAGCGTAGC ((((.((....)).)))) | -20.3 | 61.5
GCTAAGCGAAAGCTAGGC ((..(((....)))..)) | -17.6 | 47.4
GCTAAGCGAAAGCTTTGC ((.((((....)))).)) | -30.6 | 59.5
GCTAAGGGAAACCTTAGC (((((((....))))))) | -40.7 | 59.8
GCTAATGAAAATTAGC ((((((....)))))) | -31.7 | 50
GCTAATGGAAACGTTAGC (((((.(....).))))) | -29.7 | 43.9
GCTACACGAAAGTGAGC (((.(((....)))))) | -19.2 | 49.4
GCTACACGAAAGTGCAGC (((.(((....))).))) | -42.1 | 53.1
GCTACCGCGAAAGCGAGC (((..(((....)))))) | -11.5 | 35.9
GCTACCGGAAACGGTGGC ((.((((....)))).)) | -33.8 | 60
GCTACGCGAAAGCAAAGC (((..((....))..))) | -13.2 | 44.1
GCTACGCGAAAGCATTGC ((.(.((....)).).)) | -12.7 | 38.7
GCTACGCGAAAGCCGAGC (((..((....))..))) | -15.6 | 43.4
GCTACGCGAAAGCCTTGC ((.(.((....)).).)) | -9.85 | 29.6
GCTACGCGAAAGCGCAGC (((.(((....))).))) | -32.5 | 55.7
GCTACGCGAAAGCTGAGC (((..((....))..))) | -15.2 | 46.2
GCTACGCGAAAGCTTGGC ((.(.((....)).).)) | -17.4 | 41.1
GCTACGCGAAAGCTTTGC ((.(.((....)).).)) | -13 | 36.7
GCTACGGAAACGTAGC ((((((....)))))) | -42 | 66.5
GCTACGGGAAACCGCAAC (.(.(((....))).).) | -9.56 | 24.1

Sequence | folding enthalpy [1] [kcal/mol] | Tm [2] [°C]
GCTACGTCGAAAGACAGC (((..(((....)))))) | -16.2 | 36.4
GCTACTGCGAAAGCAAGC (((..(((....)))))) | -11.4 | 34.7
GCTACTGGAAACAATAGC ((((.((....)).)))) | -18.5 | 31.3
GCTACTGGAAACAGTAAC (.(((((....))))).) | -16 | 31.5
GCTACTGGAAACAGTAGC (((((((....))))))) | -44.5 | 64
GCTACTGGAAACGGTAGC (((((.(....).))))) | -37.5 | 50.2
GCTAGACGAAAGTCAGC (((.(((....)))))) | -23.1 | 54.2
GCTAGAGCGAAAGCTAGC (((..(((....)))))) | -21.7 | 47.4
GCTAGAGGAAACTCTAAC (.(((((....))))).) | -9.45 | 24.8
GCTAGCCGAAAGGCAAGC (((.(((....))).))) | -27 | 60
GCTAGCCGAAAGGCAGC (((.(((....)))))) | -21.7 | 58.1
GCTAGCGAAAGCTAAGC ((((((....))).))) | -22.4 | 54.6
GCTAGCGAAAGCTCGAGC ((((((....)))..))) | -14.6 | 35.6
GCTAGCGAAAGCTGTAGC ((((((....)))..))) | -21.3 | 43.1
GCTAGCTCGAAAGAGAGC (((..(((....)))))) | -12.2 | 30.4
GCTAGGAAACTAGC (((((....))))) | -25.6 | 50.8
GCTAGGCGAAAGCCACGC ((..(((....)))..)) | -14.3 | 41.5
GCTAGGCGAAAGCCCCGC ((..(((....)))..)) | -7.78 | 32.6
GCTAGGCGAAAGCCCGGC ((..(((....)))..)) | -16.9 | 45.6
GCTAGGCGAAAGCCGCGC ((..(((....)))..)) | -16.9 | 62
GCTAGGCGAAAGCCGGGC ((..(((....)))..)) | -16 | 60
GCTAGGCGAAAGCCGTGC ((..(((....)))..)) | -13.9 | 57.7
